Test results taken from ChEMBL document CHEMBL1124934, “Synthesis and structure-activity relationships of dynorphin A-(1-8) amide analogues” (J Med Chem, 1990).
pIC50, pKi: −log10 of the molar value. Square brackets hold non-standard residues; d marks the D form. Peptide text beside a SMILES is read from it. Phe(4-NO2) = N[C@@H](Cc1ccc([N+](=O)[O-])cc1)C(=O)O; NMeY = CN[C@@H](Cc1ccc(O)cc1)C(=O)O; NMeF = CN[C@@H](Cc1ccccc1)C(=O)O; Sar = CNCC(=O)O

Legend:
[1] = target: Delta-type opioid receptor (Mus musculus, UniProt P32300); test: Evaluated for inhibitory activity against Opioid receptor delta 1 of mouse vas deferens (MVD).; type: tissue-based
Mu-type opioid receptor [2] = target: T1, Mu-type opioid receptor (Cavia porcellus, UniProt P97266); test: Evaluated for inhibitory activity against Opioid receptor mu 1 of guinea pig ileum (GPI); type: tissue-based
Mus musculus [3] = test: Evaluated for analgesic effect using mouse tail-pinch test after intravenous administration; type: functional
Outline: (§1)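 Mice, intravenous dosing, tail-pinch analgesia test. Four doses per compound, each dose tested on at least eight animals, giving ED50 in mg/kg.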

Mu-type opioid receptor [4] = target: T1, Mu-type opioid receptor; test: Binding affinities against Opioid receptor mu 1 of guinea pig brain membrane using [3H]DAGO as the radioligand using competition binding assays.
Outline: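 μ-site competition binding on crude P2 membranes from male Hartley guinea pig brain (1 g original wet weight/20 mL, 50 mM Tris-HCl pH 7.6) with 5 nM [3H]DAGO and varied competitor, 60 min at 25 °C. GF/B filtration (1% polyethylenimine presoaked), six ice-cold buffer rinses, scintillation counting. Nonspecific binding with 10 μM levallorphan. Mean of five or six determinations ± SEM.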

Mus musculus [5] = test: Evaluated for analgesic effect using mouse tail-pinch test after intravenous administration; 0.35-1.71; type: functional; outline: as §1
Mus musculus [6] = test: Evaluated for analgesic effect using mouse tail-pinch test after intravenous administration; 2.21-9.32; type: functional; outline: as §1
Mus musculus [7] = test: Evaluated for analgesic effect using mouse tail-pinch test after intravenous administration; 0.11-0.52; type: functional; outline: as §1
Mus musculus [8] = test: Evaluated for analgesic effect using mouse tail-pinch test after intravenous administration; 9.61-14.34; type: functional; outline: as §1
Mus musculus [9] = test: Evaluated for analgesic effect using mouse tail-pinch test after intravenous administration; 0.64-2.34; type: functional; outline: as §1

T1 sequence (P97266 whole entry): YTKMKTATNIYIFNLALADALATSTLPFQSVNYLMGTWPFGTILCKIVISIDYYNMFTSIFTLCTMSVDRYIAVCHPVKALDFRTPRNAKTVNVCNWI
Chain of Delta-type opioid receptor (P32300 whole entry): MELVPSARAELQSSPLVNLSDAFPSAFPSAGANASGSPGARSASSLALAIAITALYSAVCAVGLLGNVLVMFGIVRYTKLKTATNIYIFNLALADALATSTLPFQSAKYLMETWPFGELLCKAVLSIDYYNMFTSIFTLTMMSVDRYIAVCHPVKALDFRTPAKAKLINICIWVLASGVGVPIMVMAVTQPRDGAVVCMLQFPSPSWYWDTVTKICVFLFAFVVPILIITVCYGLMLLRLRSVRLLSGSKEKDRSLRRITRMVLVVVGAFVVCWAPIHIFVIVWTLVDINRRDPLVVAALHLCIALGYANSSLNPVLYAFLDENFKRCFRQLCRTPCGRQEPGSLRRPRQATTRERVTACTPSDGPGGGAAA

CCCCCCNC(=O)[C@@H](CC(C)C)NC(=O)[C@H](CCCNC(=N)N)NC(=O)[C@H](CCCNC(=N)N)NC(=O)[C@H](CC(C)C)NC(=O)[C@H](Cc1ccccc1)NC(=O)CNC(=O)CNC(=O)[C@H](Cc1ccc(O)cc1)NC
pIC50 [1]: 7.65
pIC50 (Mu-type opioid receptor [2]): 8.18

CCCCCCNC(=O)[C@H](CC(C)C)NC(=O)[C@H](CCCN=C(N)N)NC(=O)[C@H](CCCN=C(N)N)NC(=O)[C@H](CC(C)C)NC(=O)[C@@H](Cc1ccccc1)NC(=O)CNC(=O)CNC(=O)[C@H](Cc1ccc(O)cc1)NC
ED50 (Mus musculus [3]): > 7 mg/kg

CCNC(=O)[C@@H](CC(C)C)NC(=O)[C@H](CCCN=C(N)N)N(C)C(=O)[C@H](CCCN=C(N)N)NC(=O)[C@H](CC(C)C)NC(=O)[C@H](Cc1ccc([N+](=O)[O-])cc1)NC(=O)CNC(=O)CNC(=O)[C@H](Cc1ccc(O)cc1)NC [listing 1 of 2 here]
pKi (Mu-type opioid receptor [4]): 8.76
pIC50 [1]: 8.43
pIC50 (Mu-type opioid receptor [2]): 9.30

CCNC(=O)[C@@H](CC(C)C)NC(=O)[C@H](CCCN=C(N)N)N(C)C(=O)[C@H](CCCN=C(N)N)NC(=O)[C@H](CC(C)C)NC(=O)[C@H](Cc1ccc([N+](=O)[O-])cc1)NC(=O)CNC(=O)CNC(=O)[C@H](Cc1ccc(O)cc1)NC [listing 2 of 2 here]
ED50 (Mus musculus [5]): 0.77 mg/kg

CN[C@@H](Cc1ccc(O)cc1)C(=O)NCC(=O)NCC(=O)N[C@@H](Cc1ccccc1)C(=O)N[C@@H](CC(C)C)C(=O)N(C)[C@@H](CCCN=C(N)N)C(=O)N[C@@H](CCCN=C(N)N)C(=O)N[C@H](CC(C)C)C(N)=O [listing 1 of 2 here]
pIC50 [1]: 6.94
pIC50 (Mu-type opioid receptor [2]): 7.69

CN[C@@H](Cc1ccc(O)cc1)C(=O)NCC(=O)NCC(=O)N[C@@H](Cc1ccccc1)C(=O)N[C@@H](CC(C)C)C(=O)N(C)[C@@H](CCCN=C(N)N)C(=O)N[C@@H](CCCN=C(N)N)C(=O)N[C@H](CC(C)C)C(N)=O [listing 2 of 2 here]
ED50 (Mus musculus [6]): 4.54 mg/kg

CC[C@H](C)[C@H](NC(=O)[C@H](CCCNC(=N)N)NC(=O)[C@H](CCCNC(=N)N)NC(=O)[C@H](CC(C)C)NC(=O)[C@H](Cc1ccccc1)NC(=O)CNC(=O)CNC(=O)[C@@H](N)Cc1ccc(O)cc1)C(N)=O
pKi (Mu-type opioid receptor [4]): 8.15
pIC50 [1]: 8.52
pIC50 (Mu-type opioid receptor [2]): 9.70

CCNC(=O)[C@@H](CC(C)C)NC(=O)[C@H](CCCN=C(N)N)N(C)C(=O)[C@H](CCCN=C(N)N)NC(=O)[C@@H]1CSSC[C@@H](NC(=O)[C@@H](N)Cc2ccc(O)cc2)C(=O)NCC(=O)N[C@@H](Cc2ccccc2)C(=O)N1 [listing 1 of 2 here]
pKi (Mu-type opioid receptor [4]): 9.07
pIC50 [1]: 9.89
pIC50 (Mu-type opioid receptor [2]): 11.15

CCNC(=O)[C@@H](CC(C)C)NC(=O)[C@H](CCCN=C(N)N)N(C)C(=O)[C@H](CCCN=C(N)N)NC(=O)[C@@H]1CSSC[C@@H](NC(=O)[C@@H](N)Cc2ccc(O)cc2)C(=O)NCC(=O)N[C@@H](Cc2ccccc2)C(=O)N1 [listing 2 of 2 here]
ED50 (Mus musculus [7]): 0.22 mg/kg

CC(C)C[C@H](NC(=O)[C@H](CCCN=C(N)N)NC(=O)[C@H](CCCN=C(N)N)NC(=O)[C@H](CC(C)C)NC(=O)[C@H](Cc1ccccc1)NC(=O)CNC(=O)[C@H](C)NC(=O)[C@@H](N)Cc1ccc(O)cc1)C(N)=O (H-YAGFLRRL-NH2)
pIC50 [1]: 8.04
ED50 (Mus musculus [8]): 11.7 mg/kg
pIC50 (Mu-type opioid receptor [2]): 8.16

CC(C)C[C@H](NC(=O)[C@H](CCCN=C(N)N)NC(=O)[C@H](CCCN=C(N)N)NC(=O)[C@H](CC(C)C)NC(=O)[C@H](Cc1ccccc1)NC(=O)CNC(=O)CN(C)C(=O)[C@@H](N)Cc1ccc(O)cc1)C(N)=O (H-Y[Sar]GFLRRL-NH2)
ED50 (Mus musculus [3]): > 10 mg/kg

CC(C)C[C@H](NC(=O)[C@H](CCCNC(=N)N)NC(=O)[C@H](CCCNC(=N)N)NC(=O)[C@H](CC(C)C)NC(=O)[C@H](Cc1ccccc1)NC(=O)CNC(=O)CN(C)C(=O)[C@@H](N)Cc1ccc(O)cc1)C(N)=O (H-Y[Sar]GFLRRL-NH2)
pIC50 [1]: 5.75
pIC50 (Mu-type opioid receptor [2]): 6.05

CN[C@@H](Cc1ccc(O)cc1)C(=O)N[C@@H](C)C(=O)NCC(=O)N[C@@H](Cc1ccccc1)C(=O)N[C@@H](CC(C)C)C(=O)N[C@@H](CCCN=C(N)N)C(=O)N[C@@H](CCCN=C(N)N)C(=O)N[C@@H](CC(C)C)C(N)=O (H-[NMeY]AGFLRRL-NH2)
ED50 (Mus musculus [3]): > 5 mg/kg

CN[C@@H](Cc1ccc(O)cc1)C(=O)N[C@@H](C)C(=O)NCC(=O)N[C@@H](Cc1ccccc1)C(=O)N[C@@H](CC(C)C)C(=O)N[C@@H](CCCNC(=N)N)C(=O)N[C@@H](CCCNC(=N)N)C(=O)N[C@@H](CC(C)C)C(N)=O (H-[NMeY]AGFLRRL-NH2)
pKi (Mu-type opioid receptor [4]): 8.90
pIC50 [1]: 7.59
pIC50 (Mu-type opioid receptor [2]): 7.86

CN[C@@H](Cc1ccc(O)cc1)C(=O)NCC(=O)NCC(=O)N(C)[C@@H](Cc1ccccc1)C(=O)N[C@@H](CC(C)C)C(=O)N[C@@H](CCCNC(=N)N)C(=O)N[C@@H](CCCNC(=N)N)C(=O)N[C@@H](CC(C)C)C(N)=O (H-[NMeY]GG[NMeF]LRRL-NH2)
pIC50 [1]: 6.92
pIC50 (Mu-type opioid receptor [2]): 7.57

CN[C@@H](Cc1ccc(O)cc1)C(=O)NCC(=O)NCC(=O)N[C@@H](Cc1ccc([N+](=O)[O-])cc1)C(=O)N[C@@H](CC(C)C)C(=O)N[C@@H](CCCN=C(N)N)C(=O)N[C@@H](CCCN=C(N)N)C(=O)N[C@@H](CC(C)C)C(N)=O (H-[NMeY]GG[Phe(4-NO2)]LRRL-NH2)
pKi (Mu-type opioid receptor [4]): 9.00
pIC50 [1]: 8.42
ED50 (Mus musculus [9]): 1.23 mg/kg
pIC50 (Mu-type opioid receptor [2]): 8.89
